Compound activity as filed in PubChem BioAssay.
An excerpt weighted towards active compounds, which were near 1% of everything screened.
PvdQ inh – P. aeruginosa PvdQ acylase inhibition; purified PvdQ acylase, fluorescence plate reader; inhibition, % at 10 µM; hit rate 0.063% among 340,000; AID 488965; in the data active = inhibition above about 30%, passing the limit was not always enough; inconclusive = no clear call, values can overlap the other calls;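 also: 0% = vehicle neutral wells and 100% = reference inhibitor wells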
ERp5 inh – blocks human ERp5 reductase activity on insulin; hit rate 0.05% among 350,000; inhibition, % at 9.99 µM; Q15084; ERp5 insulin aggregation, absorbance 650 nm, 90 min;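 active = mean replicate inhibition above about 25%, with every replicate also reaching it, limit read from the data, passing the limit was not always enough; inconclusive = only one of those two criteria met; inactive = neither criterion met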
Target sequence (Q15084 whole entry, looked up): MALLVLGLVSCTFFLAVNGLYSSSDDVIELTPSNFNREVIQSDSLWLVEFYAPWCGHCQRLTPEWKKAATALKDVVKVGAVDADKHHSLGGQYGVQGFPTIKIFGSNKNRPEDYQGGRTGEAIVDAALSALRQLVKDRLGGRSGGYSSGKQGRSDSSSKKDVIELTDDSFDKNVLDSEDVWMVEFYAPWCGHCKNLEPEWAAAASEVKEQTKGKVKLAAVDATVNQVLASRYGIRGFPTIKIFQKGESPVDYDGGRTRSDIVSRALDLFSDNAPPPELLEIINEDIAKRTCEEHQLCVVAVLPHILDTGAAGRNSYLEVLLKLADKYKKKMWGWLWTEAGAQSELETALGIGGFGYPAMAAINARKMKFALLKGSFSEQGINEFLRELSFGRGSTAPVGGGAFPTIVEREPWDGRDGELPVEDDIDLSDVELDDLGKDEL
VIM-2 inh – inhibitors of Pseudomonas aeruginosa VIM-2 metallo-beta-lactamase. hit rate 0.89% among 290,000. inhibition, % at 5.6 µM. purified VIM-2, nitrocefin hydrolysis, epi-absorbance fluorescence;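 active = inhibition above the mean of all tested compounds plus 3 SD, cutoff set per screening run, cut at about 7.5% in these data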;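 also: red hydrolysis product quenches plate fluorescence so inhibitors raise well fluorescence; 0% = enzyme with DMSO and 100% = DMSO without enzyme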
IMP-1 inh-1 – inhibitors of Pseudomonas aeruginosa IMP-1 metallo-beta-lactamase; purified IMP-1, nitrocefin hydrolysis, epi-absorbance fluorescence; inhibition, % at 5.6 µM; hit rate 0.45% among 290,000;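 active = inhibition above the mean plus 3 SD of all compounds in the same screening run, cut at about 4.5% in these data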;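 also: 0% = IMP-1 with DMSO and 100% = DMSO wells lacking enzyme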
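Assay system: purified recombinant IMP-1 beta-lactamase. Input: IMP-1 0.2 nM before substrate addition. Buffer or medium: Zinc- and detergent-supplemented HEPES buffer, pH 7.1. Schedule: 25 °C, 15 min preincubation, 25 min reaction. Signal: Epi-absorbance fluorescence, 480 nm excitation, 530 nm emission. Evaluation: percent inhibition from optical density relative to buffer-blank wells.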
PglD DTNB – blocks C. jejuni PglD acetyltransferase activity; purified PglD enzyme, DTNB colorimetric CoA detection; inhibition, % at 12.5 µM; hit rate 0.098% among 360,000; in the data active = inhibition above about 16%, passing the limit was not always enough; inconclusive = no clear call, values can overlap the other calls
PDI turbidity – PDI (human) enzyme inhibition; P07237; PDI insulin aggregation turbidity, A650, 90 min; inhibition, % at 10 µM; hit rate 0.052% among 350,000; AID 588391;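 active = mean inhibition across replicates of 30% or more, whatever share of single replicates reach that level; inconclusive = mean inhibition below 30% while every single replicate reaches 30%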
IMP-1 inh-2 – IMP-1 inhibition, counter-screen for VIM-2 inhibitors. shares compounds with VIM-2 inh. purified IMP-1, nitrocefin hydrolysis, epi-absorbance fluorescence. inhibition, % at 5.6 µM. 1,300 tested, under 10 active. AID 1856; call rule not given here;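 also: 0% = enzyme with vehicle and 100% = vehicle without enzyme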
VIM-2 FRET ctr – VIM-2 FRET inhibition, artifact counter-screen. shares compounds with VIM-2 inh. purified VIM-2, CCF2 FRET substrate hydrolysis. hit rate 23% among 1,300. inhibition, % at 5.6 µM;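 active = inhibition above the mean of all tested compounds plus 3 SD, cut at about 19% in these data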;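 also: 0% = VIM-2 plus DMSO and 100% = no enzyme wells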
TEM-1 inh – blocks E. coli TEM-1 beta-lactamase in VIM-2 selectivity screen. shares compounds with VIM-2 inh. hit rate 3% among 1,300. Purified TEM-1, nitrocefin hydrolysis, epi-absorbance fluorescence. inhibition, % at 5.6 µM;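 active = inhibition above that campaign's mean inhibition plus 3 SD, cut at about 0.46% in these data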;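 also: 0% = TEM-1 with DMSO and 100% = TEM-1 with 100 µM potassium clavulanate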
VIM-2 confirm 2 – confirmation of P. aeruginosa VIM-2 metallo-beta-lactamase inhibitors | purified VIM-2, nitrocefin hydrolysis, epi-absorbance | hit rate 96% among 1,300 | shares compounds with VIM-2 inh | inhibition, % at 5.6 µM;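 active = inhibition of the VIM-2 beta-lactamase enzyme above about 11% from the earlier first-round screen, limit read from the data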;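 also: 0% = VIM-2 with DMSO and 100% = buffer wells without enzyme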
* marks the source's active call; other numbers are inactive results; ? = inconclusive; · = not tested or not shown.

SMILES	PvdQ inh	ERp5 inh	VIM-2 inh	IMP-1 inh-1	PglD DTNB	PDI turbidity	IMP-1 inh-2	VIM-2 FRET ctr	TEM-1 inh	VIM-2 confirm 2
O=C(NCc1cccc(Cl)c1)c1cccc(OC2CCN(C(=O)C3CC3)CC2)c1	-8	-15	25*	-2	·	3	-2	-3	-2	4
COc1cnc(-c2ccccn2)nc1NC(C)C	-5	-1	7	-3	·	2	·	·	·	·
C[C@H]1CN([C@@H](C)CO)S(=O)(=O)c2ccc(-c3ccccc3)cc2O[C@H]1CN(C)C	·	2	·	·	2	·	·	·	·	·
O=C(c1cc2cc(Cl)ccc2oc1=O)N1CCOCC1	-7	·	0	1	-5	1	·	·	·	·
O=C(NC(=S)Nc1ccccc1N1CCCC1)c1ccccc1Br	11	0	17*	-3	-5	1	-3	4	-8	2
COc1ccc(S(=O)(=O)N(C)C[C@@H]2OCCCC[C@H](C)Oc3ccc(NS(=O)(=O)c4cn(C)cn4)cc3C(=O)N([C@@H](C)CO)C[C@H]2C)cc1	·	-1	·	·	4	·	·	·	·	·
C=CCn1c(SCC(=O)N2CCCC2=O)nc2sc(CC)cc2c1=O	-1	-3	·	·	-2	5	·	·	·	·
CC(=O)c1c2c3c(cccc3n(C)c1=O)C(=O)c1ccccc1-2	·	·	22*	3	·	·	-2	-3	-4	30*
CCOC(=O)N1CCN(C(=O)c2cc3c(=O)n4cccc(C)c4nc3s2)CC1	-15	-6	16*	-2	-3	-2	-3	-1	-5	24*
CCCN1C[C@H](C)[C@@H](OC)CN(C)C(=O)c2ccc(NC(=O)c3ccccc3)cc2OC[C@H]1C	·	3	·	·	1	·	·	·	·	·
Cc1nccc(-c2ccc(-n3cnc4ccccc43)cc2)n1	1	·	17*	0	-8	-7	-3	-2	-6	33*
O=C(C[C@@H]1C=C[C@H](NC(=O)CN2CCOCC2)[C@H](CO)O1)NCCc1ccncc1	·	0	·	·	·	·	·	·	·	·
O=C(Nc1ccc(N2CCN(Cc3ccccc3)CC2)cc1)c1ncn[nH]1	-19	·	13*	-1	-3	1	-4	-1	-6	25*
COc1ccc(C2=Nn3c(nnc3-c3ccco3)SC2)cc1OC	12	·	23*	3	1	4	-3	-6	-7	31*
COc1ccc(-c2cnc3c(c2)C(=O)N([C@@H](C)CO)C[C@H](C)[C@H](CN(C)C(=O)Cc2ccccn2)O3)cc1	·	0	·	·	-2	·	·	·	·	·
CCCC(=O)Nc1ccc2c(c1)C(=O)N(C)C[C@@H](OC)[C@@H](C)CN(CCc1ccccc1)[C@H](C)CO2	·	1	·	·	0	·	·	·	·	·
O=C(COc1cc2oc(=O)c3c(c2cc1Cl)CCC3)NCc1ccncc1	-19	-8	28*	-3	·	2	-3	-4	-3	35*
N#Cc1ccccc1Cn1cc(C#N)c2ccccc21	26	·	-1	-1	2	-6	·	·	·	·
Cc1sc2ncnc(NCCCn3ccnc3)c2c1C	-4	·	21*	-3	2	-4	-4	-4	-7	34*
O=C(NC(=S)NCC1CCCO1)c1ccccc1Br (stereo unspecified)	0	·	28*	-1	·	-8	-3	52*	-4	36*
Cc1ccc(C)c(N2CCN(C(=O)c3cc4c(C)nc5ccccc5c4o3)CC2)c1	-9	5	-3	-3	1	-2	·	·	·	·
CC1=CC(=O)C=C(C)C1=NOC(=O)/C=C\c1ccccc1	6	3	-2	-2	·	-9	·	·	·	·
Cc1nnc2c(N3CCN(C(=O)c4ccco4)CC3)nc3ccccc3n12	-15	-1	13*	-3	-1	6	-4	-1	-7	19*
COc1ccc(C2=Nn3c(nnc3-c3ccccn3)SC2)cc1OC	-11	·	52*	-3	4	-4	-3	-2	-7	67*
CCc1ccc(N2CSC3=C(C#N)C(c4cccs4)CC(=O)N3C2)cc1 (stereo unspecified)	-3	·	-4	-2	-9	0	·	·	·	·
SMILES	PvdQ inh	ERp5 inh	VIM-2 inh	IMP-1 inh-1	PglD DTNB	PDI turbidity	IMP-1 inh-2	VIM-2 FRET ctr	TEM-1 inh	VIM-2 confirm 2
Cc1c(C)c2c(OCC(=O)NCc3ccncc3)cc3c(c2oc1=O)CCC(C)(C)O3	-12	0	31*	-2	1	·	-2	-5	-6	41*
Cc1ccc(C)n1CCN1CCN(C(=O)CSc2nc3ccccc3nc2N2CCOCC2)CC1	1	·	16*	-1	·	6	-3	-5	-8	15*
CCOc1ccc(/C=C2\SC(=S)NC2=O)cc1OC	0	1	-3	-4	1	-1	·	·	·	·
Cc1ccc(S(=O)(=O)N(C)C[C@H]2Oc3ccc(NS(=O)(=O)c4ccccc4)cc3C(=O)N([C@H](C)CO)C[C@H]2C)cc1	·	-4	·	·	3	·	·	·	·	·
Cc1nc(NCCc2cnc[nH]2)c2oc3ccccc3c2n1	-12	1	71*	0	3	-6	-1	-9	1.7*	84*
CCC[C@@H](CNC)NC[C@H](Cc1ccccc1)NCCCCc1ccccc1	-2	7	56*	-2	2	4	-3	1	-7	66*
